From ChEMBL document CHEMBL4138082 (Eur J Med Chem, 2017)
Calls of active or inactive are those of the source. No cut-off for these calls is given here.

Columns and labels:
[1] = test system: HepG2; assay: Induction of apoptosis in human HepG2 cells assessed as necrotic cells at 0.0625 uM after 48 hrs by Annexin V-APC/7-AAD staining based flow cytometry (reference value: 2.40%); format: functional
[2] = test system: HepG2; assay: Downregulation of survivin expression in human HepG2 cells after 24 hrs by protein array assay; format: functional, cell-based
How it was run: (§1)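 Lysates from HepG-2 cells treated 24 h were incubated overnight at 4 °C on a membrane array of 35 apoptosis-related proteins. A biotinylated detection antibody cocktail was then applied for 1 h at room temperature. Relative expression was read from chemiluminescent spots by densitometry.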

[3] = test system: HepG2; assay: Induction of apoptosis in human HepG2 cells assessed as late apoptotic cells at 0.25 uM after 48 hrs by […] based flow cytometry (reference value: 3.36%); format: functional
[4] = test system: HepG2; assay: Induction of apoptosis in human HepG2 cells assessed as early apoptotic cells at 0.25 uM after 48 hrs in presence of hemoglobin by Annexin V-APC/7-AAD staining based flow cytometry (reference value: 3.18%); format: functional
[5] = test system: HepG2; assay: Downregulation of pro-caspase 3 level in human HepG2 cells up to 0.25 uM after 48 hrs by Western blot method; format: functional, cell-based
How it was run: (§2)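 HepG-2 cells were exposed 48 h to 0, 0.0625, 0.125 or 0.25 µM and lysed on ice for 20 min. Equal protein loads were run on 12% SDS-PAGE and transferred to PVDF. Membranes were probed overnight at 4 °C with primary antibodies, then with HRP-conjugated secondaries, and detected by ECL chemiluminescence.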

[6] = test system: HepG2; assay: Downregulation of Bcl-2 level in human HepG2 cells up to 0.25 uM after 48 hrs by Western blot method; format: functional, cell-based; how it was run: as §2
[7] = test system: HepG2; assay: Induction of apoptosis in human HepG2 cells assessed as cell population with intact mitochondrial membrane potential at 0.125 uM measured after 48 hrs by JC-1 staining based flow cytometry (reference value: 98.51%); format: functional
How it was run: (§3)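 HepG-2 cells were exposed 48 h to 0.0625, 0.125 or 0.25 µM or to vehicle, then washed in PBS and stained with JC-1 in the dark. Red aggregate versus green monomer fluorescence was measured by flow cytometry to give the percentages of cells with healthy versus collapsed mitochondrial membrane potential.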

[8] = test system: HepG2; assay: Cell cycle arrest in human HepG2 cells assessed as G1 phase accumulation at 0.25 uM after 48 hrs by propidium iodide staining based flow cytometry (reference value: 32.74%); format: functional
How it was run: (§4)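 HepG-2 cells were plated and grown 24 h at 37 °C, then treated 48 h at 0, 0.0625, 0.125 or 0.25 µM, with 0.1% DMSO as control. Cells were fixed overnight in 70% ethanol at 4 °C, treated with RNase A and stained with propidium iodide. DNA content was measured by flow cytometry to give cell-cycle phase distribution.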

[9] = test system: HepG2; assay: Induction of apoptosis in human HepG2 cells assessed as viable cells at 0.125 uM after 48 hrs by Annexin V-APC/7-AAD staining based flow cytometry (reference value: 91.07%); format: functional; settings: HepG2, 48 h, read-out: Activity
[10] = test system: HepG2; assay: Induction of mitochondrial membrane potential loss in human HepG2 cells measured after 48 hrs by JC-1 staining based flow cytometry; format: functional, cell-based
How it was run: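 After 48 h exposure to 0.0625, 0.125 or 0.25 mM (so in the source) or vehicle, HepG-2 cells washed in PBS and stained with JC-1 in the dark. Flow cytometry scored cells with healthy (red aggregate) versus collapsed (green monomer) mitochondrial membrane potential.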

[11] = test system: HepG2; assay: Induction of apoptosis in human HepG2 cells assessed as early apoptotic cells at 0.0625 uM after 48 hrs in presence of hemoglobin by Annexin V-APC/7-AAD staining based flow cytometry (reference value: 3.18%); format: functional
[12] = test system: HepG2; assay: Induction of apoptosis in human HepG2 cells assessed as cell population with mitochondrial membrane potential loss at 0.0625 uM measured after 48 hrs by JC-1 staining based flow cytometry (reference value: 1.49%); format: functional; how it was run: as §3
[13] = Selectivity index, ratio of IC50 for human L02 cells to IC50 for human HepG2 cells; format: toxicity; settings: L02 cells and HepG2 cells, read-out: Ratio IC50
How it was run: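 MTT assay: cells grown 24 h at 37 °C, 5% CO2, then exposed 72 h; MTT (5 mg/mL) added for 4 h, formazan dissolved in DMSO, OD read at 570 nm. Vehicle 0.1% DMSO. Three independent experiments.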

[14] = test system: HepG2; assay: Upregulation of caspase 3 level in human HepG2 cells up to 0.25 uM after 48 hrs by Western blot method; format: functional, cell-based
[15] = test system: HepG2; assay: Cell cycle arrest in human HepG2 cells assessed as G2 phase accumulation at 0.0625 uM after 48 hrs by propidium iodide staining based flow cytometry (reference value: 23.38%); format: functional; how it was run: as §4
[16] = test system: HepG2; assay: Induction of apoptosis in human HepG2 cells after 48 hrs by […]; format: functional, cell-based
[17] = test system: HepG2; assay: Induction of apoptosis in human HepG2 cells assessed as chromatin condensation at 0.0625 to 0.25 uM measured after 48 hrs by Hoechst 33258 staining based fluorescent microscopic analysis; format: functional, cell-based
How it was run: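 After 48 h exposure to 0.0625, 0.125 or 0.25 µM, or to 0.1% DMSO vehicle, HepG-2 cells were stained with Hoechst 33258. Nuclear morphology, including chromatin condensation and fragmentation, was inspected by fluorescence microscopy.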

[18] = test system: HepG2; assay: Cell cycle arrest in human HepG2 cells assessed as S phase accumulation at 0.25 uM after 48 hrs by propidium iodide staining based flow cytometry (reference value: 43.88%); format: functional; how it was run: as §4
[19] = test system: HepG2; assay: Induction of apoptosis in human HepG2 cells assessed as cell population with intact mitochondrial membrane potential at 0.0625 uM measured after 48 hrs by JC-1 staining based flow cytometry (reference value: 98.51%); format: functional; how it was run: as §3
[20] = test system: HepG2; assay: Upregulation of Bax level in human HepG2 cells up to 0.25 uM after 48 hrs by Western blot method; format: functional, cell-based
[21] = test system: HepG2; assay: Downregulation of HO-1 expression in human HepG2 cells after 24 hrs by protein array assay; format: functional, cell-based; how it was run: as §1
[22] = test system: HepG2; assay: Cell cycle arrest in human HepG2 cells assessed as S phase accumulation at 0.125 uM after 48 hrs by propidium iodide staining based flow cytometry (reference value: 43.88%); format: functional; how it was run: as §4
[23] = test system: HepG2; assay: Cell cycle arrest in human HepG2 cells assessed as S phase accumulation at 0.0625 uM after 48 hrs in presence of hemoglobin by propidium iodide staining based flow cytometry (reference value: 36.40%); format: functional
[24] = test system: HepG2; assay: Induction of apoptosis in human HepG2 cells assessed as cell population with mitochondrial membrane potential loss at 0.125 uM measured after 48 hrs by JC-1 staining based flow cytometry (reference value: 1.49%); format: functional; how it was run: as §3
[25] = test system: HepG2; assay: Upregulation of total Cyt c level in human HepG2 cells up to 0.25 uM after 48 hrs by Western blot method; format: functional, cell-based
[26] = test system: HepG2; assay: Cell cycle arrest in human HepG2 cells assessed as G2 phase accumulation at 0.25 uM after 48 hrs by propidium iodide staining based flow cytometry (reference value: 23.38%); format: functional; how it was run: as §4
[27] = test system: HepG2; assay: Induction of apoptosis in human HepG2 cells assessed as nuclear fragmentation at 0.0625 to 0.25 uM measured after 48 hrs by Hoechst 33258 staining based fluorescent microscopic analysis; format: functional, cell-based

Compound: C[C@H]1CCC/C=C/[C@@H]2C[C@H](OC(=O)CCCC(=O)OCCOc3no[n+]([O-])c3S(=O)(=O)c3ccccc3)C[C@H]2[C@H](OC(=O)CCCC(=O)OCCOc2no[n+]([O-])c2S(=O)(=O)c2ccccc2)/C=C/C(=O)O1
- Activity [1]: 3%
- Activity [2]: Active
- Activity [3]: 40.21%
- Activity [4]: 8.7%
- Activity [5]: Active
- Activity [6]: Active
- Activity [7]: 64.55%
- Activity [8]: 25.17%
- viability at 0.125 µM [9]: 63%
- Activity [10]: Dose-dependent effect
- Activity [11]: 3.25%
- Activity [12]: 16.58%
- selectivity ratio [13]: 33
- Activity [14]: Active
- Activity [15]: 18.96%
- Activity [16]: Dose-dependent effect
- Activity [17]: Active
- Activity [18]: 72.16%
- Activity [19]: 83.42%
- Activity [20]: Active
- Activity [21]: Active
- Activity [22]: 51.22%
- Activity [23]: 24.74%
- Activity [24]: 35.45%
- Activity [25]: Active
- Activity [26]: 2.67%
- Activity [27]: Active
